These results are taken from article PMC9308755 (Chemmedchem, 2022).

In one series the target is T1, mouse TRPC5 (Mus musculus, UniProt Q9QX29).
T1 sequence (Q9QX29 1-975): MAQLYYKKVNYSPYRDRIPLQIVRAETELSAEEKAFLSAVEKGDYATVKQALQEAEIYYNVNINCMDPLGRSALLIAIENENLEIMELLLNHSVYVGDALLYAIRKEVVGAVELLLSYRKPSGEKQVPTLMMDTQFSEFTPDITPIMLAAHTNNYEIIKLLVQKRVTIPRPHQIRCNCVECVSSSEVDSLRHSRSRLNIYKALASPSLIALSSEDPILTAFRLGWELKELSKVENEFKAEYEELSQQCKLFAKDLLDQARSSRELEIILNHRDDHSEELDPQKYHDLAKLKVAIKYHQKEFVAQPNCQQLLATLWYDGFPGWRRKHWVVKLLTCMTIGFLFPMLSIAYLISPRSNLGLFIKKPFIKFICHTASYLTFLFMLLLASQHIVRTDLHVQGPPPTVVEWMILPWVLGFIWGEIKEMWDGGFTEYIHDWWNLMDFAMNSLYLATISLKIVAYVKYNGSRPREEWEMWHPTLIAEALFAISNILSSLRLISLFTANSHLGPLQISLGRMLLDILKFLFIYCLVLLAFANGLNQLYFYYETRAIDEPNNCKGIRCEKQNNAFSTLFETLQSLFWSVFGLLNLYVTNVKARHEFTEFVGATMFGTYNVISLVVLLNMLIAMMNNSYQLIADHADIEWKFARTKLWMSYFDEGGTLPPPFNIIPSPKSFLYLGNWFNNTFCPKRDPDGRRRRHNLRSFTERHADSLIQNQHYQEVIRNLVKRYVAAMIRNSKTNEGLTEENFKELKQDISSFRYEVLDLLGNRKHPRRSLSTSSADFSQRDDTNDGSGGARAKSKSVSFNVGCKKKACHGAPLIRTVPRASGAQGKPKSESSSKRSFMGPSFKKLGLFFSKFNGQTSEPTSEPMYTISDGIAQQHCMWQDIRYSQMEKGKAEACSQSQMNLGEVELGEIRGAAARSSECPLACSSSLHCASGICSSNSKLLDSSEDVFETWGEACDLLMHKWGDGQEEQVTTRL
Nature of the series: Syncropatch automated patch clamp, inhibition of riluzole-induced TRPC5 currents. It counts as cell-based. The conditions noted are these: TRPC5 IC50, riluzole (30 μM)-induced TRPC5 current; Syncropatch. The gist of the method:
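Doxycycline-induced (0.5–1 μg/mL, 3 days) Flp-In T-REx-293 cells stably expressing mouse TRPC5, used in automated patch clamp. 200 ms ramps from −100 to +100 mV every 5–10 s. 30 μM riluzole activates currents and stays present with compound. Only cells with doubly-rectifying currents kept. % inhibition compares 3 ramps after vs before compound, normalized to a reference inhibitor at 3 μM. IC50 from three-parameter fit.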
For orientation: The patch-clamp technique gives a direct electrical read-out from membranes.

The nature of series [1]: Human liver microsome stability. The series is classed as in vitro ADME. As to conditions: liver microsomes.
A short description of series [2]: Mouse liver microsome stability. It counts as in vitro ADME. As to conditions: liver microsomes. On the technique in general: Liver microsomes are a subcellular fraction often used to study metabolism.
Series [3] can be described thus: Human plasma protein binding. The series is classed as in vitro ADME.
Series [4] can be described thus: Mouse plasma protein binding. It counts as in vitro ADME.
A further series is described as follows: In vivo rat cassette PK. As to conditions: for Brain / Plasma: Rat cassette (0.25 mpk); for Brain: brain level for Kp; for Plasma: plasma level for Kp; for Kp / C0 / MRT inf / Vd / clearance / half-life / AUC: rat, intravenous; for Kp: brain/plasma, 0.25 mpk; for C0 / MRT inf / Vd / clearance / half-life: in vivo; for C0 / MRT inf / Vd / clearance / half-life / AUC: 0.25 mg/kg; for AUC: plasma.

The term IC50 denotes the point on the concentration scale where inhibition reaches its midpoint. For orientation: CLint scaled means the capacity of the preparation to metabolise the compound, expressed as a volume cleared per time. As usually defined, the fraction unbound is the share of the substance not bound to proteins or other matrix. Read a high fraction unbound as much free substance. As a reminder, the Kp is the ratio of the level in a tissue or fluid to that in plasma or blood. Usually MRT inf stands for the average time that molecules of a dose stay in the body. One may read the Vd as a proportionality between amount in the body and measured concentration, not a real space. Low values mean confinement near the circulation, high ones extensive tissue distribution. The clearance is a measure of how efficiently the substance is removed, as volume per time. A low value points to a low capacity for elimination. As a reminder, the half-life is how long it takes for the measured level to halve. In general, AUC refers to the area under the concentration-time curve, a measure of exposure. A higher AUC goes with high exposure.

`N#Cc1cc(Cn2c(N3CCCC3)nc3ccccc32)ccc1F` [9 o, 2‐Fluoro‐5‐((2‐(pyrrolidin‐1‐yl)‐1H‐benzo[d]imidazol‐1‐yl)methyl)benzonitrile] showed an IC50 against mouse TRPC5 of 540 ± 230 nM. In series [1], the CLint scaled was 38.1 mL/min/kg and the hCLHEP was 13.2 mL/min/kg. In series [2], the CLint scaled was 370 mL/min/kg and the mCLHEP is 72.5 mL/min/kg. Further, the fraction unbound in series [3] is 0.068. This molecule also displayed a fraction unbound in series [4] of 0.053. In “In vivo rat cassette PK”, this molecule registered a Brain of 41.8, a Plasma of 69.7, a Kp of 0.6 and a C0 of 221 ng/mL. In the series “In vivo rat cassette PK”, the mean residence time (MRT inf) came out at 38.5 min, the Vd stood at 1.8 L/kg, the clearance was determined as 61.3 mL/min/kg and the half-life is 38.4 min. Besides, the AUC in “In vivo rat cassette PK” was 262 ng·h/mL.

In turn, `CCCNc1nc2ccccc2n1Cc1ccc(Cl)cc1` [16 f, 1‐(4‐Chlorobenzyl)‐N‐propyl‐1H‐benzo[d]imidazol‐2‐amine] returned an IC50 against mouse TRPC5 of 68 ± 106 nM. In series [1], this molecule registered a CLint scaled of 127 mL/min/kg and a hCLHEP of 17.4 mL/min/kg. In series [2], this molecule displayed a CLint scaled of 867 mL/min/kg and a mCLHEP of 81.6 mL/min/kg. The fraction unbound in series [3] is 0.014. The same molecule had a fraction unbound in series [4] of 0.036. In the series “In vivo rat cassette PK”, this molecule returned a Brain of 163, a Plasma of 77.5, a Kp of 2.1 and a C0 of 140 ng/mL. In “In vivo rat cassette PK”, the MRT inf came to 37.9 min, the Vd worked out at 2.3 L/kg, the clearance was 57.8 mL/min/kg and the half-life is 43.3 min. Also, the AUC in the series “In vivo rat cassette PK” is 291 ng·h/mL.
